Tested on: HEK-293T
Assay: Multiplex assay against HEK293T
Type: toxicity, cell-based
Details: human
In short: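 Phenotypes for tubulin, mitochondrial mass and membrane permeability are expressed as per cents of healthy-nucleus cells. Cells were stained live at seeding with Hoechst33342, BioTracker Green Microtubule Cytoskeleton Dye, MitoTracker Red and Annexin V Alexa Fluor 680, then imaged after compound addition on a CQ1 microscope at 37°C and 5% CO2. Machine-learning gating in CellPathfinder separated Hoechst high-intensity objects from normal cells, divided normal cells by nuclear state (healthy, pyknosed, fragmented) and divided pyknosed cells into mitotic or apoptotic.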

[1] = 12 h, 1 µM, compound concentration 1 uM, replicate 1
[2] = 12 h, 1 µM, compound concentration 1 uM, replicate 2
[3] = 12 h, 10 µM, compound concentration 10 uM, replicate 1
[4] = 12 h, 10 µM, compound concentration 10 uM, replicate 2
[5] = 24 h, 1 µM, compound concentration 1 uM, replicate 1
[6] = 24 h, 1 µM, compound concentration 1 uM, replicate 2
[7] = 24 h, 10 µM, compound concentration 10 uM, replicate 1
[8] = 24 h, 10 µM, compound concentration 10 uM, replicate 2
[9] = 48 h, 1 µM, compound concentration 1 uM, replicate 1
[10] = 48 h, 1 µM, compound concentration 1 uM, replicate 2
[11] = 48 h, 10 µM, compound concentration 10 uM, replicate 1
[12] = 48 h, 10 µM, compound concentration 10 uM, replicate 2

Br.CS(=O)(=O)Nc1c(O)ccc2c1CCCC2C1=NCCN1 (configuration not stated)
Population Apoptotic (%) [1]: 40% | Population Fragmented Nuclei (%) [1]: 7% | Population Healthy Nuclei (%) [1]: 80% | Population Hoechst High Intensity Objects (%) [1]: 5% | Population Membrane Permeable-Phenotype (%) [1]: 0% | Population Mitochondria Different-Phenotype (%) [1]: 45% | Population Mitotic Cells (%) [1]: 59% | Population Normal (%) [1]: 94% | Population Pyknosed Nuclei (%) [1]: 12% | Population Tubulin-Different-Phenotype (%) [1]: 26% | Total Cell Count [1]: 407 | Population Apoptotic (%) [2]: 43% | Population Fragmented Nuclei (%) [2]: 5% | Population Healthy Nuclei (%) [2]: 81% | Population Hoechst High Intensity Objects (%) [2]: 8% | Population Mitochondria Different-Phenotype (%) [2]: 52% | Population Mitotic Cells (%) [2]: 56% | Population Normal (%) [2]: 91% | Population Tubulin-Different-Phenotype (%) [2]: 18% | Total Cell Count [2]: 334 | Population Apoptotic (%) [3]: 48% | Population Fragmented Nuclei (%) [3]: 8% | Population Healthy Nuclei (%) [3]: 76% | Population Hoechst High Intensity Objects (%) [3]: 12% | Population Membrane Permeable-Phenotype (%) [3]: 0% | Population Mitochondria Different-Phenotype (%) [3]: 60% | Population Mitotic Cells (%) [3]: 52% | Population Normal (%) [3]: 87% | Population Pyknosed Nuclei (%) [3]: 14% | Population Tubulin-Different-Phenotype (%) [3]: 33% | Total Cell Count [3]: 381 | Population Apoptotic (%) [4]: 55% | Population Fragmented Nuclei (%) [4]: 6% | Population Healthy Nuclei (%) [4]: 79% | Population Hoechst High Intensity Objects (%) [4]: 14% | Population Mitochondria Different-Phenotype (%) [4]: 67% | Population Mitotic Cells (%) [4]: 44% | Population Normal (%) [4]: 85% | Population Tubulin-Different-Phenotype (%) [4]: 26% | Total Cell Count [4]: 292 | Population Apoptotic (%) [5]: 38% | Population Fragmented Nuclei (%) [5]: 10% | Population Healthy Nuclei (%) [5]: 79% | Population Hoechst High Intensity Objects (%) [5]: 5% | Population Membrane Permeable-Phenotype (%) [5]: 1% | Population Mitochondria Different-Phenotype (%) [5]: 34% | Population Mitotic Cells (%) [5]: 61% | Population Normal (%) [5]: 94% | Population Pyknosed Nuclei (%) [5]: 10% | Population Tubulin-Different-Phenotype (%) [5]: 21% | Total Cell Count [5]: 549 | Population Apoptotic (%) [6]: 55% | Population Fragmented Nuclei (%) [6]: 6% | Population Healthy Nuclei (%) [6]: 80% | Population Hoechst High Intensity Objects (%) [6]: 8% | Population Membrane Permeable-Phenotype (%) [6]: 0% | Population Mitochondria Different-Phenotype (%) [6]: 41% | Population Mitotic Cells (%) [6]: 44% | Population Normal (%) [6]: 91% | Population Pyknosed Nuclei (%) [6]: 13% | Population Tubulin-Different-Phenotype (%) [6]: 17% | Total Cell Count [6]: 387 | Population Apoptotic (%) [7]: 30% | Population Fragmented Nuclei (%) [7]: 11% | Population Healthy Nuclei (%) [7]: 75% | Population Hoechst High Intensity Objects (%) [7]: 6% | Population Membrane Permeable-Phenotype (%) [7]: 0% | Population Mitochondria Different-Phenotype (%) [7]: 40% | Population Mitotic Cells (%) [7]: 69% | Population Normal (%) [7]: 93% | Population Pyknosed Nuclei (%) [7]: 12% | Population Tubulin-Different-Phenotype (%) [7]: 23% | Total Cell Count [7]: 451 | Population Apoptotic (%) [8]: 34% | Population Healthy Nuclei (%) [8]: 77% | Population Hoechst High Intensity Objects (%) [8]: 11% | Population Mitochondria Different-Phenotype (%) [8]: 46% | Population Mitotic Cells (%) [8]: 65% | Population Normal (%) [8]: 88% | Population Pyknosed Nuclei (%) [8]: 10% | Population Tubulin-Different-Phenotype (%) [8]: 21% | Total Cell Count [8]: 377 | Population Apoptotic (%) [9]: 12% | Population Fragmented Nuclei (%) [9]: 14% | Population Healthy Nuclei (%) [9]: 78% | Population Hoechst High Intensity Objects (%) [9]: 4% | Population Membrane Permeable-Phenotype (%) [9]: 0% | Population Mitochondria Different-Phenotype (%) [9]: 20% | Population Mitotic Cells (%) [9]: 87% | Population Normal (%) [9]: 95% | Population Pyknosed Nuclei (%) [9]: 7% | Population Tubulin-Different-Phenotype (%) [9]: 14% | Total Cell Count [9]: 859 | Population Apoptotic (%) [10]: 29% | Population Fragmented Nuclei (%) [10]: 11% | Population Hoechst High Intensity Objects (%) [10]: 6% | Population Mitochondria Different-Phenotype (%) [10]: 22% | Population Mitotic Cells (%) [10]: 70% | Population Normal (%) [10]: 93% | Population Pyknosed Nuclei (%) [10]: 9% | Population Tubulin-Different-Phenotype (%) [10]: 12% | Total Cell Count [10]: 532 | Population Apoptotic (%) [11]: 34% | Population Fragmented Nuclei (%) [11]: 16% | Population Healthy Nuclei (%) [11]: 76% | Population Hoechst High Intensity Objects (%) [11]: 4% | Population Membrane Permeable-Phenotype (%) [11]: 1% | Population Mitochondria Different-Phenotype (%) [11]: 22% | Population Mitotic Cells (%) [11]: 65% | Population Normal (%) [11]: 95% | Population Pyknosed Nuclei (%) [11]: 6% | Population Tubulin-Different-Phenotype (%) [11]: 12% | Total Cell Count [11]: 671 | Population Apoptotic (%) [12]: 48% | Population Fragmented Nuclei (%) [12]: 14% | Population Healthy Nuclei (%) [12]: 79% | Population Membrane Permeable-Phenotype (%) [12]: 0% | Population Mitochondria Different-Phenotype (%) [12]: 27% | Population Mitotic Cells (%) [12]: 51% | Population Pyknosed Nuclei (%) [12]: 5% | Population Tubulin-Different-Phenotype (%) [12]: 11% | Total Cell Count [12]: 584

Reference: ChEMBL document CHEMBL5058577, “EUbOPEN Chemogenomics Library 2 (Multiplex)” (2022)
